# A selection: hits, their analogues and other compounds. The true share with any hit is near 1%.
# XiGFP reactiv – X-chromosome reactivation activator | XiGFP mouse fibroblasts, % GFP-positive cells imaging, 3 d; cells co-treated with 5-aza-dC sensitizer; scaled so ellipticine positive control = 100% | activation, % at 7.58 µM | hit rate 0.055% among 360,000;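 active = mean normalized replicate activation at least 10% and every replicate at or above 10%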;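 also: 0% = median of on-plate neutral control wells and 100% = ellipticine 6 µM median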
#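 Assay system – SV40-immortalized XiGFP fibroblast cells, line 68-5-11 · Buffer or medium – DMEM supplemented with 5-aza-dC as sensitizing agent · Dosing – one concentration, pinned · Benchmarks – positive control ellipticine, 6 µM final · Times – 3 days compound exposure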
# GSIS activator – primary screen for activators of insulin secretion dependent on glucose, INS-1E cells, GLuc reporter luminescence | INS-1E GLuc reporter insulin secretion, 2-3 h | activation, % at 16.6 µM | hit rate 0.61% among 370,000 | AID 743287;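 active = lowest replicate activation of at least 40%, so every replicate reaches that level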;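 also: 0% = median of neutral control wells and 100% = median of IBMX positive control wells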
# CaV13 ICDI inh – Primary screen for inhibitors of IQ motif and Ca2+-dependent inactivation inhibitor domain binding in CACNA1D, Förster resonance energy transfer in living cells, …; AID 743397; inhibition, % at 12.3 µM; hit rate 0.098% among 340,000; HEK cells, CFP/YFP FRET ICDI-IQ, plate reader, 10 min; percent FRET-ratio fall versus neutral wells;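 active = mean replicate inhibition of at least 30% and at least 1% of replicates passing that level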;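 also: 0% = median of the neutral control wells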
# FXN GAA850 act – frataxin GAA850 promoter activation. HEK293 lucGAA850 FXN promoter luciferase reporter, 24 h; percent of 10 µM SAHA response. activation, % at 6 µM. AID 540364. hit rate 0.56% among 360,000;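 active = activation above the average of all compounds screened plus 3 SD, cutoff fixed separately per campaign, cut at about 7.5% in these data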;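 also: 0% = DMSO wells and 100% = 10 µM SAHA wells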
# GAA30 counter – counter-screen for GAA850 frataxin promoter activators: GAA30 promoter activation; shares compounds with FXN GAA850 act; HEK293 lucGAA30 FXN promoter luciferase, 24 h; DMSO = 0%, 5 µM ipriflavone = 100%; activation, % at 6 µM; hit rate 66% among 1,900;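 active = mean activation above the mean of solvent-only control wells plus 3 SD, cut at about 22% in these data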;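 also: counterscreen of GAA850 promoter hits where activity marks nonselective or luminescence artifacts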
# GAA850 confirm – GAA850 FXN promoter activation confirmation. shares compounds with FXN GAA850 act. HEK293 lucGAA850 FXN promoter luciferase reporter, 24 h; 100% = activation by SAHA. activation, % at 6 µM. hit rate 86% among 1,900;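 active = mean activation above a set limit taken from the primary screen, cut at about 8% in these data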;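 also: 0% = DMSO wells and 100% = 10 µM SAHA wells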
# * hit, by the source's call; x = no result given; ! = not active in a repeat.
SMILES,XiGFP reactiv,GSIS activator,CaV13 ICDI inh,FXN GAA850 act,GAA30 counter,GAA850 confirm
CCOC(=O)c1c(C)[nH]c(C(=O)OCCOc2ccccc2C)c1C,0,-13,6,9.5*,98*,26*
COc1ccc(NC(=O)N[C@@H]2CC[C@H](CC(=O)NC3CCCCC3)O[C@H]2CO)cc1,0,-8,x,x,x,x
O=C1NCCN1Cc1ccccc1,x,12,-5,8.6*,20,5
COc1cc(CNc2ccc3[nH]c(=O)[nH]c3c2)ccc1OCc1ccccc1F,0,-10,-20,7.7*,33*,20*
CC1CC1C(=O)OCc1cc(=O)n2cc(Br)ccc2n1 (configuration not stated),x,x,-5,4,x,x
COc1ccc([C@@H]2[C@@H]3C(=O)N(C(C)(C)C)C(=O)[C@@H]3[C@]3(CC(C)C)C(=O)N(c4cccc(F)c4)C(=O)N23)cc1,0,-24,-6,15*,46*,16*
CC(C)NC(=O)N[C@H]1CC[C@H](CCNC(=O)C2CCCC2)O[C@@H]1CO,0,1,x,x,x,x
CCOc1ccc(C(C)=O)cc1COC(=O)c1ccccc1C(=O)N(C)Cc1ccccc1,0,-55,-6,9.5*,16,15*
COc1ccccc1-c1cn(CC[C@H]2CC[C@H](NC(=O)C3CCCC3)[C@@H](CO)O2)nn1,0,-12,x,x,x,x
COc1ccc(O)c(/C=N/Nc2nc(Nc3ccccc3)nc(-n3nc(C)cc3C)n2)c1,x,x,-4,8.7*,11,16*
O=C(C[C@@H]1C[C@H]2c3cc(NC(=O)C4CCC4)ccc3O[C@H]2[C@H](CO)O1)NCc1cccc(F)c1,0,-4,x,x,x,x
Cc1sc(NC(=O)c2ccccc2)c(C#N)c1-c1ccccc1,x,-13,-8,11*,111*,38*
COc1ccc(OCc2nc(N)nc(Nc3ccc(C)cc3)n2)cc1,x,x,-6,8.8*,67*,25*
COc1ccccc1NC(=O)N[C@@H]1CC[C@@H](CCn2cc(-c3cccnc3)nn2)O[C@H]1CO,0,-13,x,x,x,x
COc1cccc(NC(=O)N2C[C@H](O)COC[C@@H]3O[C@H](CC(=O)NC4CCCC4)CC[C@H]32)c1,0,10,x,x,x,x
Cn1c(=O)c(/C=C/c2ccccc2)nc2ccccc21,0,-22,-5,8.1*,127*,50*
Cc1ccc(-c2cnc3c(c2)C(=O)N([C@@H](C)CO)C[C@H](C)[C@H](CN(C)C(=O)Cc2ccccc2)O3)cc1,0,-12,x,x,x,x
O=C(CCl)Nc1cc(S(=O)(=O)N2CCCCCC2)ccc1Cl,0,4,-3,11*,-10,14*
CCc1cccc(C)c1NC(=O)CN1C(=O)c2ccccc2S1(=O)=O,0,5,4,18*,12,7
Cc1ccc(C2CC(c3ccco3)n3ncnc3N2)cc1 (configuration not stated),0,-4,-3,11*,12,6
O=C(C[C@H]1CC[C@@H]2[C@H](COC[C@@H](O)CN2C(=O)c2ccccn2)O1)NC1CCC1,0,1,x,x,x,x
Cc1ccnc(NC(=O)CCCOc2cc(=O)n(C)c3ccccc23)c1,0,-1,-6,8.8*!,68*,61*
COc1ccc(C2=NN(C(=O)c3cccs3)C(c3ccccc3OC)C2)cc1OC (configuration not stated),0,18,7,5,x,x
O=c1[nH]c(=S)[nH]c2nc(-c3ccccc3)cnc12,0,15,-4,2,x,x
CC(C)NC(=O)N1[C@@H](C#N)[C@H](c2ccc(C#CC3CCCCC3)cc2)[C@@H]1CO,0,13,x,x,x,x
SMILES,XiGFP reactiv,GSIS activator,CaV13 ICDI inh,FXN GAA850 act,GAA30 counter,GAA850 confirm
CCNC(=O)C[C@@H]1CC[C@H]2[C@@H](COc3ccc(NC(=O)c4cccc(OC)c4)cc3C(=O)N2C)O1,0,1,x,x,x,x
CC(=O)c1ccc2c3c(cccc13)C(=O)N(CCc1ccccc1)C2=O,0,4,-5,7.8*,112*,45*
Cc1c(C(=O)Nc2cccnc2Cl)oc2ccccc12,0,18,-4,7.8*,128*,42*
O=C(Nc1ccc2c(c1)OCO2)c1ccc(Br)s1,x,-9,-5,20*,108*,38*
CCOC(CCn1c(SCC(=O)NC2CCCC2)nc2ccccc2c1=O)OCC,0,4,-3,0,x,x
CCCNC(=O)Nc1ccc2c(c1)C(=O)N(C)C[C@H](OC)[C@H](C)CN(C(=O)C1CCCCC1)[C@H](C)CO2,0,0,x,x,x,x
O=C(Nc1ccc(Cl)cc1)N[C@H]1CC[C@@H](CCn2cc(C3(O)CCCC3)nn2)O[C@@H]1CO,-1,-15,x,x,x,x
Cc1cccc(C(=O)Nc2nnc(-c3ccc(C(C)(C)C)cc3)s2)c1,x,x,-5,1,x,x
COc1ccc(CN(C)C[C@@H]2OCCCC[C@@H](C)Oc3ccc(NC(=O)CCCN(C)C)cc3C(=O)N([C@H](C)CO)C[C@H]2C)cc1,0,9,x,x,x,x
C/C=C/c1ccc([C@@H]2[C@H](CO)N(Cc3cncnc3)C23CN(C(=O)CC)C3)cc1,0,-7,x,x,x,x
CCN1C(=O)[C@H]2[C@@H](c3ccc(C)cc3)N3C(=O)N(c4cccc(Br)c4)C(=O)[C@@]3(CC(C)C)[C@H]2C1=O,0,x,-12,16*,22*,11*
Cc1cc(O)c(-c2cc(O)c(C)cc2O)cc1O,2,24,-3,11*,18,29*
COc1cccc(C#Cc2cnc3c(c2)C(=O)N([C@@H](C)CO)C[C@H](C)[C@@H](CN(C)C(=O)C2CC2)O3)c1,0,-4,x,x,x,x
CCCn1cnc2c(SCc3ccc(Cl)cc3)nc(N)nc21,0,-16,-7,9.8*,45*,25*
O=C(NC1CCCCC1)N1CC(=O)N2[C@@H](CO)[C@@H](c3ccc(-c4cccnc4)cc3)[C@@H]2C1,0,-3,x,x,x,x
CC1CC(C)CN(C(=O)c2cc3cc(Br)cc(Br)c3o2)C1 (configuration not stated),0,-9,-7,10*,62*,26*
O=C1CC(NS(=O)(=O)c2cccs2)CN1c1ccccc1 (configuration not stated),0,1,-13,0,x,x
COc1ccccc1CN1[C@H](CO)[C@H]2c3ccccc3N(C(=O)c3ccncc3)C[C@H]21,0,17,x,x,x,x
O=C(CCCN1C(=O)c2ccccc2C1=O)Nc1c(C(=O)C2CC2)oc2ccccc12,0,14,-5,17*,28*,8.6*
Cc1oc(=O)c(NC(=O)c2ccccc2)cc1C(=O)c1ccccc1,x,x,-5,8.2*,100*,29*
COC(=O)c1ccc(C(=O)OC)c(NC2=NS(=O)(=O)c3ccccc32)c1,x,11,-7,-1,x,x
CCS(=O)(=O)N1CC(=O)N2[C@@H](CO)[C@H](c3ccc(-c4cccc(F)c4)cc3)[C@@H]2C1,0,4,x,x,x,x
CC(C)N=c1scc(-c2ccco2)n1/N=C/c1ccc(O)c(O)c1,x,-2,-10,12*,68*,42*
